Measured values from ChEMBL document CHEMBL3227925, “Structure-activity relationship in a new series of atropine analogues. 1. N,N'-Disubstituted 6,7-diazabicyclo[3.2.2]nonane derivatives” (J Med Chem, 1979).
Counter-ions that a name gives are not always drawn. Activity calls are given as the source filed them. No cut-off for these calls is given here.

Key:
[1] = Antagonist activity at muscarinic acetylcholine receptor in guinea pig ileum assessed as inhibition of acetylcholine-induced contraction; type: tissue-based, Cavia porcellus
How it was run: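 Ileum segments (~2 cm) from freshly killed guinea pigs in a 10-mL organ bath of Tyrode solution at 37 °C, air-bubbled. Isotonic contractions recorded. Acetylcholine dose-response curves run without and with antagonist. Affinity constants calculated from the dose ratio. Values are means of two to four separate experiments ± SD.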

[2] = Toxicity in ip dosed mouse; type: organism-based; details: in vivo
How it was run: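 Preliminary LD50 determination in mice given the drugs intraperitoneally.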

Cavia porcellus [3] = organism: Cavia porcellus; assay: Competitive antagonist activity at muscarinic acetylcholine receptor in guinea pig ileum assessed as inhibition of acetylcholine-induced contraction at 1.1X10'-8 M; type: tissue-based
How it was run: (§1)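 Guinea pig ileum (~2 cm, freshly killed animals) in a 10-mL Tyrode bath at 37 °C, air-bubbled, isotonic lever recording. Acetylcholine dose-response curves recorded alone and with antagonist present at a single fixed concentration (1×10^-8 or 1.1×10^-8 M). The curves were compared for shift.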

[4] = Displacement of [3H]4-NMPB from muscarinic acetylcholine receptor in mouse brain; type: tissue-based
Cavia porcellus [5] = organism: Cavia porcellus; assay: Competitive antagonist activity at muscarinic acetylcholine receptor in guinea pig ileum assessed as inhibition of acetylcholine-induced contraction at 1X10'-8 M; type: tissue-based; how it was run: as §1

Structure (SMILES)	Kd [1]	further results
CN1[C@@H]2CC[C@@H](C[C@H](OC(=O)C(CO)c3ccccc3)C2)N1C (stereo in doubt; 1)	1.7 nM	LD50 [2]: 150 mg/kg
CN1[C@@H]2CC[C@@H](C[C@H](OC(=O)C(CO)c3ccccc3)C2)N1C (stereo in doubt; 4)	170 nM	
CN1[C@@H]2CC[C@@H](C[C@H](OC(=O)C(CO)c3ccccc3)C2)N1C (stereo in doubt; 5) [listing 1 of 2 here]		inhibition (Cavia porcellus [3]): Active
CN1[C@@H]2CC[C@@H](C[C@H](OC(=O)C(CO)c3ccccc3)C2)N1C (stereo not given in full)	0.091 nM	
CN1[C@@H]2CC[C@@H](C[C@H](OC(=O)C(CO)c3ccccc3)C2)N1C (stereo in doubt; 5) [listing 2 of 2 here]	1.6 nM	Kd [4]: 2.1 nM
CN1[C@@H]2CC[C@H]1C[C@@H](OC(=O)C(CO)c1ccccc1)C2 (stereo not given in full) [ATROPINE SULFATE]	0.49 nM	
CN1[C@@H]2CC[C@@H](C[C@H](OC(=O)C(CO)c3ccccc3)C2)N1C (stereo in doubt; 2) [listing 1 of 2 here]	0.066 nM	
CN1[C@@H]2CC[C@@H](C[C@H](OC(=O)C(CO)c3ccccc3)C2)N1C (stereo in doubt; 2) [listing 2 of 2 here]		inhibition (Cavia porcellus [5]): Active
